# Experimental data collected from several papers.
# Each line is one published result; the experiments were not run side by side.
# AKR1C2: Aldo-keto reductase family 1 member C2 (AKR1C2, Homo sapiens, UniProt P52895)
# Neuronal acetylcholine receptor; alpha3/beta2: Neuronal acetylcholine receptor; alpha3/beta2 (Rattus norvegicus, UniProt P04757+P12390)
Compound,target,assay,setting,IC50
O=C(O)C(F)F,AKR1C2,"enzyme activity, inhibitor, fluorescence",,> 50 µM
CNC(=O)c1ccc(-c2cnn3ccc(C(=O)N(C)c4ccc(Cl)c(C(=O)OC)c4)cc23)cc1,"Serine/threonine-protein kinase Nek11 (NEK11, Homo sapiens, UniProt Q8NG66)","enzyme activity, inhibitor",,> 30 µM
CC[C@H](C)[C@H](NC(C)=O)C(=O)N[C@@H](CCC(=O)O)C(=O)N[C@H](C(=O)N[C@H](C=O)CC(=O)O)[C@@H](C)O,"Caspase-4 (Casp4, Mus musculus, UniProt P70343)","enzyme activity, inhibitor",,0.162 µM
COc1ccc2[nH]c3c(c2c1)CCN(C)CC3,Neuronal acetylcholine receptor; alpha3/beta2,"ion current, antagonist, two-electrode voltage clamp",oocytes,28.3 µM
O=C(O)C(F)(OC(F)(F)C(F)(F)C(F)(F)F)C(F)(F)F (centres unmarked),AKR1C2,"enzyme activity, inhibitor, fluorescence",,13.8 µM
COC(=O)c1cc(N(C)C(=O)c2ccn3ncc(-c4ccc(C(=O)O)cc4)c3c2)ccc1Cl,"Vascular endothelial growth factor receptor 1 (FLT1, Homo sapiens, UniProt P17948)","enzyme activity, inhibitor",,> 30 µM
COc1ccc2c3c([nH]c2c1)CCN(C)CC3,Neuronal acetylcholine receptor; alpha3/beta2,"ion current, antagonist, two-electrode voltage clamp",oocytes,27.6 µM
O=C(NC[C@H]1C[C@@H]2CCN1C[C@@H]2CN1C[C@@H]2C[C@H](C1)c1cccc(=O)n1C2)c1ccc2c(c1)OCO2,"Atypical kinase COQ8A, mitochondrial (COQ8A, Homo sapiens, UniProt Q8NI60)","ligand displacement, TR-FRET",,13.7 µM
